This is an account of results in ChEMBL document CHEMBL1133703, “Inhibitors of topoisomerase II based on the benzodiimidazole and dipyrroloimidazobenzimidazole ring systems: controlling DT-diaphorase reductive inactivation with steric bulk” (2000).

What all share (type): functional
Common to all, as to settings: Homo sapiens

For one experiment, the system named is Renal cancer cell line. Kind of experiment: Lethal concentration was determined against Renal cancer cell line. A digest of the protocol: (§1)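 NCI 60-cell-line in vitro screen run at the National Cancer Institute on a submitted sample of about 5 mg. The screen yields mean graph data: LC50 (50% lethal concentration), GI50 and TGI. The LC50 values reported are averages over the cell lines of each cancer type.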

For another experiment, the system named is CNS carcinoma cell. Kind of experiment: Lethal concentration was determined against CNS cancer cell line. A digest of the protocol:
as §1

A further experiment deals with Melanoma cell. Kind of experiment: Lethal concentration was determined against Melanoma cell line. A digest of the protocol: as §1
The subject of experiment [1] is Panel leukemia (Carcinoma cell lines). The experiment is described as follows: Lethal concentration was determined against Leukemia cell line. A digest of the protocol: as §1
In another experiment the test system is Ovarian carcinoma cell. Kind of experiment: Lethal concentration was determined against Ovarian cancer cell line. A digest of the protocol: as §1
For another experiment, the system named is NSCLC. Kind of experiment: Lethal concentration was determined against NSC lung cancer cell line. A digest of the protocol: as §1
A further experiment has as its system Colon carcinoma cell. The experiment is described as follows: Lethal concentration was determined against Colon cancer cell line. A digest of the protocol:
as §1

For `Cn1c(CCl)nc2c1C(=O)c1c(nc(CCl)n1C)C2=O`, the LC50 (50% lethal concentration) is 6.31 µM in the experiment with Renal cancer cell line, 5.01 µM with Melanoma cell, 4.37 µM in experiment [1] and 10 µM with Ovarian carcinoma cell. Further, the figures for the LC50 in the experiment with CNS carcinoma cell and with NSCLC were 5.01 µM and 4.47 µM, respectively.
`Cc1nc2c(n1C)C(=O)c1c(nc(CCl)n1C)C2=O`: the LC50 (50% lethal concentration) with Renal cancer cell line was 15.8 µM; in the experiment with Melanoma cell, 5.89 µM; in experiment [1], 12.9 µM; with Ovarian carcinoma cell it was 25.1 µM. In addition, the LC50 with Colon carcinoma cell was 6.31 µM; in the experiment on CNS carcinoma cell, 15.8 µM; with NSCLC it was 12.3 µM.
Consider `CC(=O)NC1=C(C)C(=O)c2c(nc3n2CCC3OC(C)=O)C1=O` (centres undefined), for which the LC50 (50% lethal concentration) with Renal cancer cell line is 15.8 µM; in the experiment with Melanoma cell it was 12.6 µM; in experiment [1], 100 µM; in the experiment with Ovarian carcinoma cell it was 15.8 µM. Besides, the 50% lethal concentration (LC50) in the experiment on Colon carcinoma cell is 31.6 µM; in the experiment on CNS carcinoma cell it was 25.1 µM; with NSCLC, 20 µM.
Take `O=C1c2nc3n(c2C(=O)c2c1nc1n2CCC1)CCC3`: the LC50 (50% lethal concentration) was 79.4 µM in the experiment on Renal cancer cell line, 15.8 µM in the experiment with Melanoma cell, 100 µM in experiment [1] and 50.1 µM in the experiment on Ovarian carcinoma cell. Moreover, the LC50 was 50.1 µM in the experiment with Colon carcinoma cell, 63.1 µM with CNS carcinoma cell and 39.8 µM in the experiment with NSCLC.
On to `CC(=O)OC1CCn2c1nc1c2C(=O)c2c(nc3n2CCC3OC(C)=O)C1=O` (centres undefined), for which the LC50 (50% lethal concentration) is 6.31 µM in the experiment with Renal cancer cell line, 2.57 µM in the experiment on Melanoma cell, 2.51 µM in experiment [1] and 3.98 µM in the experiment on Ovarian carcinoma cell. For the same molecule, the LC50 with Colon carcinoma cell is 3.8 µM; with CNS carcinoma cell it was 3.16 µM; in the experiment with NSCLC, 3.98 µM.
